# Key:
# Format in all cases: functional, cell-based
# FM3A [1] = assay: Inhibitory activity against proliferation of murine mammary carcinoma FM3A tumor cell line; conditions: Mus musculus
# Method in brief: (§1)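 Molt/4F or FM3A cells were suspended in growth medium and plated at 5×10^4 cells/well with varying compound concentrations. They proliferated 72 h at 37 °C in a humidified, CO2-controlled atmosphere before Coulter-counter enumeration. IC50 is the concentration giving a 50% drop in viable cell count.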
# L1210 [2] = assay: Inhibitory activity against proliferation of murine leukemia L1210 tumor cell line; conditions: Mus musculus
# Method in brief: (§2)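 L1210 cells in growth medium, seeded at 5×10^4 cells/well with a range of test compound concentrations, grown 48 h at 37 °C in humidified CO2-controlled air. Cells were counted in a Coulter counter. IC50 is the concentration reducing viable cell number by 50%.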
# MT4 [3] = assay: Inhibitory activity against proliferation of human T-lymphocyte MT-4 tumor cell line
# Method in brief: (§3)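 MT-4 cells in growth medium, plated at 6.25×10^4 cells/well with serial compound concentrations. Incubation was 72 h at 37 °C, humidified and CO2-controlled, then cells were counted electronically (Coulter). IC50 is the concentration lowering viable cell number by 50%.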
# MOLT-4F [4] = assay: Inhibitory activity against proliferation of human T-lymphoblast Molt/4F tumor cell line; method in brief: as §1
# MT4 [5] = assay: Inhibitory activity against proliferation of human(MT-4) tumor cell.; method in brief: as §3
# MOLT-4F [6] = assay: Inhibitory activity against proliferation of human(Molt/4F) tumor cell.; method in brief: as §1
# L1210 [7] = assay: Inhibitory activity against proliferation of murine (L1210) tumor cell.; conditions: Mus musculus; method in brief: as §2
# FM3A [8] = assay: Inhibitory activity against proliferation of murine (FM3A) tumor cell.; conditions: Mus musculus; method in brief: as §1
SMILES,IC50 (L1210 [2]) [µg/mL],IC50 (MOLT-4F [4]) [µg/mL],IC50 (MOLT-4F [6]) [µg/mL],IC50 (L1210 [7]) [µg/mL],IC50 (FM3A [1]) [µg/mL],IC50 (MT4 [3]) [µg/mL],IC50 (MT4 [5]) [µg/mL],IC50 (FM3A [8]) [µg/mL]
COc1ccc(/C=C/C=C(\C)C2=CC(=O)C(C)(C)O2)cc1,18,10,–,–,25,5.7,–,–
COc1cc2ccc(=O)oc2cc1OC/C=C(\C)C1=CC(=O)C(C)(C)O1,–,–,2.9,2,–,–,0.6,3.9
C/C(=C\COC(=O)NC1CCCCC1)C1=CC(=O)C(C)(C)O1,3.7,3.4,–,–,13,2.4,–,–
C/C(=C\C=C/C1CCCCC1)C1=CC(=O)C(C)(C)O1,23,7.1,–,–,10.8,8.4,–,–
C/C(=C\C=C\c1ccc2ccc(=O)oc2c1)C1=CC(=O)C(C)(C)O1,–,–,13,63,–,–,2.9,> 100
C/C(=C\C=C\c1ccccc1)C1=CC(=O)C(C)(C)O1,14,14,–,–,15,6.5,–,–
C/C(=C\COC(=O)NCc1ccccc1)C1=CC(=O)C(C)(C)O1,4.7,6,–,–,8.1,2,–,–
C/C(=C\COC(=O)Nc1ccccc1)C1=CC(=O)C(C)(C)O1,> 200,> 200,–,–,> 200,103,–,–

# Continued, in another order:
IC50 (L1210 [2]) [µg/mL],IC50 (MOLT-4F [4]) [µg/mL],IC50 (MOLT-4F [6]) [µg/mL],IC50 (L1210 [7]) [µg/mL],SMILES,IC50 (FM3A [1]) [µg/mL],IC50 (MT4 [3]) [µg/mL],IC50 (MT4 [5]) [µg/mL],IC50 (FM3A [8]) [µg/mL]
4.9,6.6,–,–,C/C(=C\COC(=O)NC(C)C)C1=CC(=O)C(C)(C)O1,7.2,2.3,–,–
–,–,1.7,2,CCCCCCCCNC(=O)OC/C=C(\C)C1=CC(=O)C(C)(C)O1,–,–,1.3,7.1
–,–,10.7,5.1,C/C(=C\COC(=O)NCCCl)C1=CC(=O)C(C)(C)O1,–,–,6.4,20.8
2.6,5.3,–,–,CCCCNC(=O)OC/C=C(\C)C1=CC(=O)C(C)(C)O1,7.7,1.2,–,–
4.1,6.1,–,–,C/C(=C\COC(=O)NC(C)(C)C)C1=CC(=O)C(C)(C)O1,7.1,2.1,–,–
6.2,7.7,–,–,C=CCNC(=O)OC/C=C(\C)C1=CC(=O)C(C)(C)O1,7.6,2.8,–,–

# Source: ChEMBL document CHEMBL1125784, “Geiparvarin analogues. 2. Synthesis and cytostatic activity of 5-(4-arylbutadienyl)-3(2H)-furanones and of N-substituted 3-(4-oxo-2-furanyl)-2-buten-2-yl carbamates” (J Med Chem, 1991)
